Data published in ChEMBL document CHEMBL1131244, “New alkenyldiarylmethanes with enhanced potencies as anti-HIV agents which act as non-nucleoside reverse transcriptase inhibitors” (J Med Chem, 1998).

Columns and labels:
[1] = target: T1, Human immunodeficiency virus type 1 integrase (Human immunodeficiency virus 1, UniProt Q7ZJM1); test: The compound is evaluated for the inhibitory against HIV -1 integrase. NI refers to no inhibition.
[2] = target: T2, Human immunodeficiency virus 1 nucleocapsid (Human immunodeficiency virus 1, UniProt Q76059); test: Inhibition of HIV-1 Nucleocapsid protein p7 (no inhibition)
[3] = target: T3, Human immunodeficiency virus type 1 protease (Human immunodeficiency virus 1, UniProt Q72874); test: The compound is evaluated for the inhibitory against HIV -1 protease, a 30% inhibition of HIV-1 protease was observed at a concentration of 100 uM
[4] = system: CEM-SS; test: Inhibitory concentration for cytopathicity of HIV-1 in CEM-SS cells; format: functional, cell-based; conditions: Homo sapiens
Method in brief: (§1)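 XTT cytoprotection assay in CEM-SS cells infected with HIV-1 RF, with uninfected cultures for cytotoxicity, in presence of fetal calf serum. Data as percent of uninfected drug-free control. EC50 is 50% protection from cytopathicity; CC50 is 50% cell death in uninfected cells; TI = CC50/EC50. Triplicates on each of two sister plates, plate EC50s averaged. Confirmed by supernatant RT and p24.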

[5] = target: T4, Human immunodeficiency virus type 1 reverse transcriptase (Human immunodeficiency virus 1, UniProt Q72547); test: The compound is evaluated for the inhibitory against HIV -1 reverse transcriptase with rAdT as the template primer.
Method in brief: (§2)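 Reactions stopped with ice-cold 10% trichloroacetate, filtered through GF/C membrane, washed with ethanol, radiolabel counted by Cerenkov counting. AZTTP and nevirapine as positive controls; IC50 reported.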

[6] = system: CCRF-CEM; test: The compound is evaluated for the cytotoxic concentration for the mock-infected CEM cells; format: functional; conditions: Homo sapiens; method in brief: as §1
[7] = target: T4, Human immunodeficiency virus type 1 reverse transcriptase; test: Inhibitory activity against human immunodeficiency virus (HIV) - 1 reverse transcriptase with rCdG as the template primer; method in brief: as §2
[8] = The compound is evaluated for the therapeutic index, which is the CC50 divided by the EC50; format: functional; method in brief: as §1
[9] = system: CCRF-CEM; test: The compound is evaluated for the activity against OC (Oxathiin carboxanilide resistant), L100I mutation in reverse transcriptase in CEM-CC cells.; format: functional, cell-based; conditions: Homo sapiens
Method in brief: (§3)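 Cytoprotection assay in CEM-CC cells against NNRTI-resistant HIV-1 isolates obtained by in vitro selection or site-directed mutagenesis, using a higher MOI than the original screening assays. EC50 determined; fold resistance relative to wild-type HIV-1 IIIB.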

[10] = system: CEM-SS; test: The compound is evaluated for the inhibitory activity against HIV-1 IIIB, wild-type laboratory adapted strain in CEM-SS.; format: functional, cell-based; conditions: Homo sapiens
Method in brief: (§4)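 XTT cytoprotection assay in CEM-SS cells infected with HIV-1. EC50 is the concentration giving 50% protection from viral cytopathicity, relative to the uninfected drug-free control. Triplicates were averaged on each of two sister plates, and the two plate EC50s were averaged. Results were confirmed by supernatant RT and p24 levels.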

[11] = system: CEM-SS; test: The compound is evaluated for the activity against HIV-1 NL4-3, A98G mutation in reverse transcriptase in CEM-SS cells.
[12] = system: CEM-SS; test: The compound is evaluated for the activity against HIV-1 NL4-3, Y181C mutation in reverse transcriptase in CEM-SS cells.
[13] = target: T3, Human immunodeficiency virus type 1 protease; test: The compound is evaluated for the inhibitory against HIV -1 protease, a 17% inhibition of HIV-1 protease was observed at a concentration of 100 uM
[14] = system: CCRF-CEM; test: The compound is evaluated for the activity against calo ( calanolide resistant), T139I mutation in reverse transcriptase in CEM-CC cells.; format: functional, cell-based; conditions: Homo sapiens; method in brief: as §3
[15] = The compound is evaluated for the inhibitory activity against HIV-1 ROJO, wild-type clinical isolate in PBMC cells.; format: functional, cell-based, Homo sapiens
[16] = system: CEM-SS; test: The compound is evaluated for the activity against HIV-1 NL4-3, 4XAZT (AZT resistant) mutation in reverse transcriptase in CEM-SS cells.; format: functional, cell-based; conditions: Homo sapiens
Method in brief: (§5)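 NL4-3-background virus carrying RT mutations, from site-directed mutagenesis or in vitro NNRTI selection, tested in CEM-SS cells. A higher MOI was used than in the primary screening assays. The result is given as EC50 against each mutant or wild-type virus.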

[17] = system: CEM-SS; test: The compound is evaluated for the activity against HIV-1 NL4-3, V108I mutation in reverse transcriptase in CEM-SS cells.
[18] = system: CEM-SS; test: The compound is evaluated for the activity against HIV-1 NL4-3, wild - type mutation in reverse transcriptase in CEM-SS cells.; format: functional, cell-based; conditions: Homo sapiens; method in brief: as §5
[19] = species: Homo sapiens; test: The compound is evaluated for the inhibitory activity against HIV-1 Ba-L, monocyte-tropic in Mono/Mac cells.; format: functional, cell-based
[20] = system: CEM-SS; test: The compound is evaluated for the activity against HIV-1 NL4-3, L100I mutation in reverse transcriptase in CEM-SS cells.
[21] = system: CCRF-CEM; test: The compound is evaluated for the activity against cost, Y188H mutation in reverse transcriptase in CEM-CC cells.; format: functional, cell-based; conditions: Homo sapiens; method in brief: as §3
[22] = target: T2, Human immunodeficiency virus 1 nucleocapsid; test: Inhibition of HIV-1 Nucleocapsid protein p7 (no inhibition at 25 uM)
[23] = system: CCRF-CEM; test: The compound is evaluated for the activity against thiazol (thiazolobenzimidazole resistant), T139I mutation in reverse transcriptase in CEM-CC cells.; format: functional, cell-based; conditions: Homo sapiens, in the assay text read “V108I” for “T139I”; method in brief: as §3
[24] = system: CEM-SS; test: The compound is evaluated for the activity against HIV-1 NL4-3, V179D mutation in reverse transcriptase in CEM-SS cells.
[25] = system: CEM-SS; test: The compound is evaluated for the activity against HIV-1 NL4-3, Y188C mutation in reverse transcriptase in CEM-SS cells.
[26] = The compound is evaluated for the inhibitory activity against HIV-1, clade B in PBMC cells.; format: functional, cell-based, Homo sapiens
[27] = The compound is evaluated for the inhibitory activity against HIV-1 TEKI, wild-type clinical isolate in PBMC cells.; format: functional, cell-based, Homo sapiens
[28] = system: CCRF-CEM; test: The compound is evaluated for the activity against HIV-1 IIIB, wild - type mutation in reverse transcriptase in CEM-CC cells.; format: functional, cell-based; conditions: Homo sapiens
Method in brief: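 Resistant-virus panel in CEM-CC cells. Mutant isolates came from in vitro selection under various NNRTIs. More virus (higher MOI) was used than in the primary screening assays. The result is given as EC50 against each RT-mutant or wild-type isolate.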

[29] = system: CCRF-CEM; test: The compound is evaluated for the activity against 129/cost (costatolide resistant), V108I mutation in reverse transcriptase in CEM-CC cells.; format: functional, cell-based; conditions: Homo sapiens, in the assay text read “K103N” for “V108I”; method in brief: as §3
[30] = system: CCRF-CEM; test: The compound is evaluated for the activity against TSAO/cost (costatolide resistant), K101E mutation in reverse transcriptase in CEM-CC cells.; format: functional, cell-based; conditions: Homo sapiens; method in brief: as §3
[31] = system: CEM-SS; test: The compound is evaluated for the activity against HIV-1 NL4-3, 4XAZT/Y181C (AZT resistant) mutation in reverse transcriptase in CEM-SS cells.
[32] = system: CCRF-CEM; test: The compound is evaluated for the activity against 3TC, M184I mutation in reverse transcriptase in CEM-CC cells.; format: functional, cell-based; conditions: Homo sapiens
[33] = The compound is evaluated for the inhibitory activity against HIV-1, clade D in PBMC cells.; format: functional, cell-based, Homo sapiens
[34] = target: T1, Human immunodeficiency virus type 1 integrase; test: The compound is evaluated for the inhibitory against HIV -1 integrase. NI indicates no inhibition at 100 uM conc.
[35] = system: CEM-SS; test: The compound is evaluated for the activity against HIV-1 NL4-3, L74V mutation in reverse transcriptase in CEM-SS cells.
[36] = system: CEM-SS; test: The compound is evaluated for the inhibitory activity against HIV-1 RF, wild-type laboratory adapted strain in CEM-SS.; format: functional, cell-based; conditions: Homo sapiens; method in brief: as §4
[37] = system: CEM-SS; test: The compound is evaluated for the activity against HIV-1 NL4-3, K101E mutation in reverse transcriptase in CEM-SS cells.
[38] = The compound is evaluated for the inhibitory activity against HIV-1, clade A in PBMC cells.; format: functional, cell-based, Homo sapiens
[39] = The compound is evaluated for the inhibitory activity against HIV-1, clade C in PBMC cells.; format: functional, cell-based, Homo sapiens
[40] = system: CCRF-CEM; test: The compound is evaluated for the activity against HEPT ((Hydroxyethoxy) methyl (phenylthio)thymine resistant), P236L mutation in reverse transcriptase in CEM-CC cells.; format: functional, cell-based; conditions: Homo sapiens; method in brief: as §3
[41] = The compound is evaluated for the inhibitory activity against HIV-1, clade E in PBMC cells.; format: functional, cell-based, Homo sapiens
[42] = The compound is evaluated for the inhibitory activity against HIV-1, clade F in PBMC cells.; format: functional, cell-based, Homo sapiens
[43] = system: CEM-SS; test: The compound is evaluated for the activity against HIV-1 NL4-3, K103N mutation in reverse transcriptase in CEM-SS cells.
[44] = system: CEM-SS; test: The compound is evaluated for the activity against HIV-1 NL4-3, V106A mutation in reverse transcriptase in CEM-SS cells.
[45] = system: CCRF-CEM; test: The compound is evaluated for the activity against DPS ( Diphenyl sulfone resistant), Y181C mutation in reverse transcriptase in CEM-CC cells.; format: functional, cell-based; conditions: Homo sapiens; method in brief: as §3
[46] = system: CEM-SS; test: The compound is evaluated for the activity against HIV-1 NL4-3, 4XAZT/L100I (AZT resistant) mutation in reverse transcriptase in CEM-SS cells.

COC(=O)c1cc(C(=CCCN=[N+]=[N-])c2cc(Cl)c(OC)c(C(=O)OC)c2)cc(Cl)c1OC
IC50 [1]: No inhibition
IC50 [2]: Not Active
IC50 [3]: > 100 µM
EC50 [4]: 0.27 µM
IC50 [5]: 9.9 µM
CC50 [6]: 41.8 µM
IC50 [7]: 2 µM
TI [8]: 155

COC(=O)CCCC=C(c1cc(Cl)c(OC)c(C(=O)OC)c1)c1cc(Cl)c(OC)c(C(=O)OC)c1
EC50 [9]: 0.94 µM
EC50 [10]: 0.16 µM
EC50 [11]: 0.84 µM
EC50 [12]: > 50 µM
IC50 [13]: > 100 µM
EC50 [14]: 15 µM
EC50 [15]: 2.28 µM
EC50 [16]: 0.9 µM
EC50 [17]: 12 µM
EC50 [18]: 1.78 µM
EC50 [19]: 0.36 µM
EC50 [20]: < 0.16 µM
CC50 [6]: 31.6 µM
EC50 [21]: > 50 µM
IC50 [22]: No inhibition
EC50 [23]: > 50 µM
EC50 [24]: 50 µM
EC50 [25]: 10.8 µM
EC50 [26]: 0.43 µM
EC50 [27]: 2.2 µM
EC50 [28]: 0.39 µM
EC50 [29]: 10.8 µM
EC50 [30]: 11.9 µM
EC50 [31]: > 50 µM
EC50 [32]: 1.08 µM
EC50 [33]: 1.02 µM
IC50 [34]: No inhibition
EC50 [35]: 2.23 µM
EC50 [36]: 0.91 µM
EC50 [37]: 3.05 µM
EC50 [38]: 1.09 µM
EC50 [39]: 1.04 µM
EC50 [40]: 8.08 µM
EC50 [41]: 0.4 µM
EC50 [42]: 1.7 µM
EC50 [43]: > 50 µM
EC50 [44]: 12.7 µM
EC50 [45]: > 50 µM
EC50 [46]: 0.27 µM
